Laboratory results published in ChEMBL document CHEMBL4270530, “Surmounting the resistance against EGFR inhibitors through the development of thieno[2,3-d]pyrimidine-based dual EGFR/HER2 inhibitors” (Eur J Med Chem, 2018).

Legend:
Assay type in all cases: functional
[1] = system: HL-60(TB); experiment: Growth inhibition of human HL-60(TB) cells assessed as cell growth at 10 uM incubated for 48 hrs by sulforhodamine B assay relative to control; conditions: HL-60, 48 h, read-out: Activity
Method in brief: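 Single-dose (10 µM) screen across the full NCI-60 panel, run by the NCI Developmental Therapeutics Program. Read-out is growth percent relative to untreated control, taken from the NCI one-dose mean graph.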

[2] = system: MOLT-4; experiment: Growth inhibition of human MOLT4 cells assessed as cell growth at 10 uM incubated for 48 hrs by sulforhodamine B assay relative to control; conditions: MOLT-4, 48 h, read-out: Activity
Method in brief: (§1)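 NCI-60 one-dose screen run by the NCI Developmental Therapeutics Program at a single 10 µM concentration; growth percent read from the one-dose mean graph.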

[3] = system: SR; experiment: Growth inhibition of human SR cells assessed as cell growth at 10 uM incubated for 48 hrs by sulforhodamine B assay relative to control; conditions: read-out: Activity
Method in brief: (§2)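 NCI-60 single-dose screen at 10 µM run by the NCI Developmental Therapeutics Program; growth percent read from the one-dose mean graph, with percent inhibition approximated from those growth-percent values.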

[4] = system: EKVX; experiment: Growth inhibition of human EKVX cells at 10 uM incubated for 48 hrs by sulforhodamine B assay relative to control; conditions: read-out: GI; method in brief: as §1
[5] = system: HOP-62; experiment: Growth inhibition of human HOP62 cells assessed as cell growth at 10 uM incubated for 48 hrs by sulforhodamine B assay relative to control; conditions: HOP-62, 48 h, read-out: Activity; method in brief: as §1
[6] = system: NCI-H322M; experiment: Growth inhibition of human NCI-H322M cells at 10 uM incubated for 48 hrs by sulforhodamine B assay relative to control; conditions: read-out: GI; method in brief: as §1
[7] = system: NCI-H460; experiment: Growth inhibition of human NCI-H460 cells assessed as cell growth at 10 uM incubated for 48 hrs by sulforhodamine B assay relative to control; conditions: NCI-H460, 48 h, read-out: Activity; method in brief: as §1
[8] = system: NCI-H522; experiment: Growth inhibition of human NCI-H522 cells assessed as cell growth at 10 uM incubated for 48 hrs by sulforhodamine B assay relative to control; conditions: NCI-H522, 48 h, read-out: Activity; method in brief: as §1
[9] = system: HCC 2998; experiment: Growth inhibition of human HCC2998 cells assessed as cell growth at 10 uM incubated for 48 hrs by sulforhodamine B assay relative to control; conditions: HCC 2998, 48 h, read-out: Activity; method in brief: as §1
[10] = system: SF-268; experiment: Growth inhibition of human SF268 cells assessed as cell growth at 10 uM incubated for 48 hrs by sulforhodamine B assay relative to control; conditions: SF-268, 48 h, read-out: Activity; method in brief: as §1
[11] = system: SF-539; experiment: Growth inhibition of human SF539 cells assessed as cell growth at 10 uM incubated for 48 hrs by sulforhodamine B assay relative to control; conditions: SF-539, 48 h, read-out: Activity; method in brief: as §1
[12] = system: SNB-75; experiment: Growth inhibition of human SNB75 cells assessed as cell growth at 10 uM incubated for 48 hrs by sulforhodamine B assay relative to control; conditions: SNB-75, 48 h, read-out: Activity; method in brief: as §2
[13] = system: LOX IMVI; experiment: Growth inhibition of human LOXIMVI cells assessed as cell growth at 10 uM incubated for 48 hrs by sulforhodamine B assay relative to control; conditions: read-out: Activity; method in brief: as §1
[14] = system: Malme-3M; experiment: Growth inhibition of human MALME-3M cells assessed as cell growth at 10 uM incubated for 48 hrs by sulforhodamine B assay relative to control; conditions: read-out: Activity; method in brief: as §1
[15] = system: M14; experiment: Growth inhibition of human M14 cells assessed as cell growth at 10 uM incubated for 48 hrs by sulforhodamine B assay relative to control; conditions: M14, 48 h, read-out: Activity; method in brief: as §1
[16] = system: MDA-MB-435; experiment: Growth inhibition of human MDA-MB-435 cells assessed as cell growth at 10 uM incubated for 48 hrs by sulforhodamine B assay relative to control; conditions: MDA-MB-435, 48 h, read-out: Activity; method in brief: as §1
[17] = system: UACC-257; experiment: Growth inhibition of human UACC257 cells assessed as cell growth at 10 uM incubated for 48 hrs by sulforhodamine B assay relative to control; conditions: UACC-257, 48 h, read-out: Activity; method in brief: as §2
[18] = system: UACC-62; experiment: Growth inhibition of human UACC62 cells assessed as cell growth at 10 uM incubated for 48 hrs by sulforhodamine B assay relative to control; conditions: UACC-62, 48 h, read-out: Activity; method in brief: as §2
[19] = system: IGROV-1; experiment: Growth inhibition of human IGROV1 cells at 10 uM incubated for 48 hrs by sulforhodamine B assay relative to control; conditions: IGROV-1, 48 h, read-out: GI; method in brief: as §1
[20] = system: OVCAR-3; experiment: Growth inhibition of human OVCAR3 cells assessed as cell growth at 10 uM incubated for 48 hrs by sulforhodamine B assay relative to control; conditions: OVCAR-3, 48 h, read-out: Activity; method in brief: as §1
[21] = system: OVCAR-4; experiment: Growth inhibition of human OVCAR4 cells assessed as cell growth at 10 uM incubated for 48 hrs by sulforhodamine B assay relative to control; conditions: OVCAR-4, 48 h, read-out: Activity; method in brief: as §1
[22] = system: A498; experiment: Growth inhibition of human A498 cells assessed as cell growth at 10 uM incubated for 48 hrs by sulforhodamine B assay relative to control; conditions: A498, 48 h, read-out: Activity; method in brief: as §1
[23] = system: ACHN; experiment: Growth inhibition of human ACHN cells at 10 uM incubated for 48 hrs by sulforhodamine B assay relative to control; conditions: read-out: GI; method in brief: as §1
[24] = system: RXF 393; experiment: Growth inhibition of human RXF393 cells assessed as cell growth at 10 uM incubated for 48 hrs by sulforhodamine B assay relative to control; conditions: RXF 393, 48 h, read-out: Activity; method in brief: as §1
[25] = system: SN12C; experiment: Growth inhibition of human SN12C cells assessed as cell growth at 10 uM incubated for 48 hrs by sulforhodamine B assay relative to control; conditions: read-out: Activity; method in brief: as §1
[26] = system: TK-10; experiment: Growth inhibition of human TK10 cells at 10 uM incubated for 48 hrs by sulforhodamine B assay relative to control; conditions: TK-10, 48 h, read-out: GI; method in brief: as §2
[27] = system: UO-31; experiment: Growth inhibition of human UO31 cells assessed as cell growth at 10 uM incubated for 48 hrs by sulforhodamine B assay relative to control; conditions: UO-31, 48 h, read-out: Activity; method in brief: as §2
[28] = system: MCF7; experiment: Growth inhibition of human MCF7 cells assessed as cell growth at 10 uM incubated for 48 hrs by sulforhodamine B assay relative to control; conditions: MCF7, 48 h, read-out: Activity; method in brief: as §1
[29] = system: MDA-MB-231; experiment: Growth inhibition of human MDA-MB-231 cells assessed as cell growth at 10 uM incubated for 48 hrs by sulforhodamine B assay relative to control; conditions: MDA-MB-231, 48 h, read-out: Activity; method in brief: as §1
[30] = system: Hs-578T; experiment: Growth inhibition of human Hs 578T cells assessed as cell growth at 10 uM incubated for 48 hrs by sulforhodamine B assay relative to control; conditions: read-out: Activity; method in brief: as §1
[31] = system: BT-549; experiment: Growth inhibition of human BT549 cells assessed as cell growth at 10 uM incubated for 48 hrs by sulforhodamine B assay relative to control; conditions: BT-549, 48 h, read-out: Activity; method in brief: as §1
[32] = system: MDA-MB-468; experiment: Growth inhibition of human MDA-MB-468 cells at 10 uM incubated for 48 hrs by sulforhodamine B assay relative to control; conditions: MDA-MB-468, 48 h, read-out: GI; method in brief: as §1

Row | SMILES | growth at 10 µM [1] | growth at 10 µM [2] | growth at 10 µM [3] | inhibition of growth at 10 µM [4] | growth at 10 µM [5] | inhibition of growth at 10 µM [6] | growth at 10 µM [7] | growth at 10 µM [8] | growth at 10 µM [9] | growth at 10 µM [10] | growth at 10 µM [11] | growth at 10 µM [12] | growth at 10 µM [13] | growth at 10 µM [14] | growth at 10 µM [15] | growth at 10 µM [16] | growth at 10 µM [17] | growth at 10 µM [18] | inhibition of growth at 10 µM [19] | growth at 10 µM [20] | also measured
1 | Nc1ccc(-c2cc3c(Nc4ccc(OCc5cccc(F)c5)c(Cl)c4)ncnc3s2)cc1 | 48.2% | 30% | 14.5% | 80% | 62.3% | 75% | 36.5% | 13.1% | 38.6% | 52.1% | 57.4% | 87.2% | 24.5% | 42.1% | 51.9% | 43.8% | 18.3% | 55.7% | 60% | 46.6% | growth at 10 µM [21]: 54.8%; growth at 10 µM [22]: 39.3%; inhibition of growth at 10 µM [23]: 70%; growth at 10 µM [24]: 52.5%; growth at 10 µM [25]: 48.4%; inhibition of growth at 10 µM [26]: 70%; growth at 10 µM [27]: 19.6%; growth at 10 µM [28]: 26.2%; growth at 10 µM [29]: 13.4%; growth at 10 µM [30]: 77%; growth at 10 µM [31]: 61.2%; inhibition of growth at 10 µM [32]: 85%
2 | O=[N+]([O-])c1ccc(-c2cc3c(Nc4ccc(OCc5cccc(F)c5)c(Cl)c4)ncnc3s2)cc1 | 79.2% | 65.7% | 68.6% | 20% | 94.7% | 15% | 42.2% | 68.3% | 97.3% | 80.1% | 99.2% | 98.5% | 75.5% | 94.4% | 77.2% | 91.9% | 93.5% | 79.1% | 12% | 34.5% | growth at 10 µM [21]: 89.6%; growth at 10 µM [22]: 84.8%; inhibition of growth at 10 µM [23]: 23%; growth at 10 µM [24]: 81.3%; growth at 10 µM [25]: 83.4%; inhibition of growth at 10 µM [26]: 30%; growth at 10 µM [27]: 59.2%; growth at 10 µM [28]: 78.9%; growth at 10 µM [29]: 87.8%; growth at 10 µM [30]: 94.9%; growth at 10 µM [31]: 103%; inhibition of growth at 10 µM [32]: 40%
